{"source": "paper PMC9989852", "about": "(Food and chemical toxicology : an international journal …, 2022)", "type_in_all_cases": "in vivo, B6C3F1 mice", "key": {"ear pinna [1]": {"tested_on": "ear pinna", "experiment": "Skin", "conditions": "dermal, 28 days", "how_it_was_run": "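Female B6C3F1 mice (5/group) received 25 μl/ear daily to the dorsal ears in acetone. About 24 h after the last dose, tissues went into RPMI: both auricular dLNs, half spleen and one ear pinna. Single-cell suspensions were acquired on an LSR II, with populations gated per supplemental strategy and FMO gating controls. Results are mean ± SE, n=5, by one-way ANOVA.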"}, "[2]": {"experiment": "PFAS concentration in pooled urine", "conditions": "5%, dermal, 28 days; 5 pooled samples", "how_it_was_run": "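Urine was caught in a weigh boat as it was excreted during CO2 euthanasia, about 24 h after the final daily ear dose (25 μl/ear, acetone vehicle; female B6C3F1 mice). The 5 mice per group were pooled, with variable volume. Samples underwent solid-phase extraction and LC/MS/MS, as linear isomer for short-chain analytes and linear plus branched for the comparator. Each group gave a single value without statistics.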"}, "ear pinna [3]": {"tested_on": "ear pinna", "experiment": "Ear", "conditions": "dermal, 28 days, mice affected of 5", "how_it_was_run": "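Female B6C3F1 mice (5/group) received 25 μl/ear on the dorsal ear surfaces daily, with acetone as vehicle. Tissues were formalin-fixed about 24 h after the last dose: liver remainder, half spleen, right kidney and half ear pinna. Sections were paraffin-embedded, cut at 5 μm and stained with H&E. A veterinary pathologist read them per STP guideline and graded 1 (minimal) to 5 (severe) by extent.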"}}, "note": "Several values for one entry are separate records, joined by “and”; a condition that tells them apart may be missing. Equal entries are not always repeated."}
{"smiles": "O=C(O)C(F)(F)C(F)(F)C(F)(F)C(F)(F)F", "note": "[PFPeA, perfluoropentanoic acid]", "values": [{"measurement": "Ear CD4^+ cell number", "setting": "ear pinna [1]; 1.25%", "value": "2.55 ± 0.41 × 10^3"}, {"measurement": "Ear CD4^+ frequency", "setting": "ear pinna [1]; 1.25%", "value": "2.93 ± 0.23", "unit": "%"}, {"measurement": "Ear CD8^+ cell number", "setting": "ear pinna [1]; 1.25%", "value": "1.38 ± 0.17 × 10^2"}, {"measurement": "Ear CD8^+ frequency", "setting": "ear pinna [1]; 1.25%", "value": "0.16 ± 0.02", "unit": "%"}, {"measurement": "Ear CD45^+ cell number", "setting": "ear pinna [1]; 1.25%", "value": "8.61 ± 1.11 × 10^4"}, {"measurement": "Ear CD45^+ frequency", "setting": "ear pinna [1]; 1.25%", "value": "8.16 ± 0.67", "unit": "%"}, {"measurement": "Ear CD lib- F4/80+ DCs cell number", "setting": "ear pinna [1]; 1.25%", "value": "17.60 ± 3.16 × 10^2"}, {"measurement": "Ear CDllb + F4/80+ DCs cell number", "setting": "ear pinna [1]; 1.25%", "value": "26.50 ± 4.08 × 10^2"}, {"measurement": "Ear CDllb- F4/80+ DCs frequency", "setting": "ear pinna [1]; 1.25%", "value": "2.10 ± 0.37", "unit": "%"}, {"measurement": "Ear CDllb- F4/80-DCs cell number", "setting": "ear pinna [1]; 1.25%", "value": "2.15 ± 0.38 × 10^3"}, {"measurement": "Ear Dendritic Cells cell number", "setting": "ear pinna [1]; 1.25%", "value": "6.78 ± 0.97 × 10^3"}, {"measurement": "Ear Dendritic Cells frequency", "setting": "ear pinna [1]; 1.25%", "value": "7.83 ± 0.37", "unit": "%"}, {"measurement": "Ear Eosinophils cell number", "setting": "ear pinna [1]; 1.25%", "value": "2.72 ± 0.51 × 10^3"}, {"measurement": "Ear Eosinophils frequency", "setting": "ear pinna [1]; 1.25%", "value": "3.13 ± 0.31", "unit": "%"}, {"measurement": "Ear NK cell number", "setting": "ear pinna [1]; 1.25%", "value": "5.64 ± 0.85 × 10^2"}, {"measurement": "Ear NK frequency", "setting": "ear pinna [1]; 1.25%", "value": "0.66 ± 0.06", "unit": "%"}, {"measurement": "Ear Neutrophils cell number", "setting": "ear pinna [1]; 1.25%", "value": "2.28 ± 0.53 × 10^2"}, {"measurement": "Ear Neutrophils frequency", "setting": "ear pinna [1]; 1.25%", "value": "0.27 ± 0.06", "unit": "%"}, {"measurement": "Ear Total Cellularity", "setting": "ear pinna [1]; 1.25%", "value": "1.05 ± 0.10 × 10^6"}, {"measurement": "Ear CD4^+ cell number", "setting": "ear pinna [1]; 2.5%", "value": "4.65 ± 0.67 × 10^3"}, {"measurement": "Ear CD45^+ cell number", "setting": "ear pinna [1]; 2.5%", "value": "10.30 ± 1.26 × 10^4"}, {"measurement": "Ear CD45^+ frequency", "setting": "ear pinna [1]; 2.5%", "value": "11.46 ± 1.03", "unit": "%"}, {"measurement": "Ear CD lib- F4/80+ DCs cell number", "setting": "ear pinna [1]; 2.5%", "value": "17.80 ± 3.48 × 10^2"}, {"measurement": "Ear CDllb + F4/80+ DCs frequency", "setting": "ear pinna [1]; 2.5%", "value": "4.22 ± 0.51", "unit": "%"}, {"measurement": "Ear CDllb- F4/80+ DCs frequency", "setting": "ear pinna [1]; 2.5%", "value": "1.73 ± 0.22", "unit": "%"}, {"measurement": "Ear CDllb- F4/80-DCs cell number", "setting": "ear pinna [1]; 2.5%", "value": "2.79 ± 0.54 × 10^3"}, {"measurement": "Ear Dendritic Cells cell number", "setting": "ear pinna [1]; 2.5%", "value": "9.44 ± 2.00 × 10^3"}, {"measurement": "Ear NK cell number", "setting": "ear pinna [1]; 2.5%", "value": "5.86 ± 0.63 × 10^2"}, {"measurement": "Ear NK frequency", "setting": "ear pinna [1]; 2.5%", "value": "0.57 ± 0.01", "unit": "%"}, {"measurement": "Ear Neutrophils cell number", "setting": "ear pinna [1]; 2.5%", "value": "3.16 ± 0.37 × 10^2"}, {"measurement": "Ear Neutrophils frequency", "setting": "ear pinna [1]; 2.5%", "value": "0.32 ± 0.05", "unit": "%"}, {"measurement": "Ear Total Cellularity", "setting": "ear pinna [1]; 2.5%", "value": "0.88 ± 0.04 × 10^6"}, {"measurement": "Ear CD4^+ cell number", "setting": "ear pinna [1]; 5%", "value": "10.80 ± 1.17 × 10^3"}, {"measurement": "Ear CD4^+ frequency", "setting": "ear pinna [1]; 5%", "value": "5.64 ± 0.27", "unit": "%"}, {"measurement": "Ear CD8^+ cell number", "setting": "ear pinna [1]; 5%", "value": "8.33 ± 1.57 × 10^2"}, {"measurement": "Ear CD8^+ frequency", "setting": "ear pinna [1]; 5%", "value": "0.42 ± 0.04", "unit": "%"}, {"measurement": "Ear CD45^+ cell number", "setting": "ear pinna [1]; 5%", "value": "19.40 ± 2.55 × 10^4"}, {"measurement": "Ear CD45^+ frequency", "setting": "ear pinna [1]; 5%", "value": "13.60 ± 0.97", "unit": "%"}, {"measurement": "Ear CD lib- F4/80+ DCs cell number", "setting": "ear pinna [1]; 5%", "value": "45.60 ± 8.63 × 10^2"}, {"measurement": "Ear CDllb + F4/80+ DCs cell number", "setting": "ear pinna [1]; 5%", "value": "86.70 ± 10.20 × 10^2"}, {"measurement": "Ear CDllb + F4/80+ DCs frequency", "setting": "ear pinna [1]; 5%", "value": "4.51 ± 0.18", "unit": "%"}, {"measurement": "Ear CDllb- F4/80+ DCs frequency", "setting": "ear pinna [1]; 5%", "value": "2.36 ± 0.35", "unit": "%"}, {"measurement": "Ear CDllb- F4/80-DCs cell number", "setting": "ear pinna [1]; 5%", "value": "6.19 ± 0.94 × 10^3"}, {"measurement": "Ear CDllb- F4/80-DCs frequency", "setting": "ear pinna [1]; 5%", "value": "3.16 ± 0.10", "unit": "%"}, {"measurement": "Ear Dendritic Cells cell number", "setting": "ear pinna [1]; 5%", "value": "20.20 ± 2.65 × 10^3"}, {"measurement": "Ear Dendritic Cells frequency", "setting": "ear pinna [1]; 5%", "value": "10.42 ± 0.36", "unit": "%"}, {"measurement": "Ear Eosinophils cell number", "setting": "ear pinna [1]; 5%", "value": "13.50 ± 2.05 × 10^3"}, {"measurement": "Ear Eosinophils frequency", "setting": "ear pinna [1]; 5%", "value": "7.35 ± 1.24", "unit": "%"}, {"measurement": "Ear NK cell number", "setting": "ear pinna [1]; 5%", "value": "16.10 ± 4.27 × 10^2"}, {"measurement": "Ear NK frequency", "setting": "ear pinna [1]; 5%", "value": "0.80 ± 0.12", "unit": "%"}, {"measurement": "Ear Neutrophils cell number", "setting": "ear pinna [1]; 5%", "value": "21.60 ± 8.98 × 10^2"}, {"measurement": "Ear Neutrophils frequency", "setting": "ear pinna [1]; 5%", "value": "0.97 ± 0.31", "unit": "%"}, {"measurement": "Ear Total Cellularity", "setting": "ear pinna [1]; 5%", "value": "1.41 ± 0.11 × 10^6"}, {"measurement": "urine PFAS concentration", "setting": "[2]", "value": 5600, "unit": "µg/mL"}, {"measurement": "Ear: Degeneration/regeneration, cartilage, focal, Mild (incidence)", "setting": "ear pinna [3]; 1.25%", "value": 0}, {"measurement": "Ear: Fibrosis, dermis, focal, Minimal (incidence)", "setting": "ear pinna [3]; 1.25%", "value": 0}, {"measurement": "Ear: Hyperkeratosis, epidermis, focal, Mild (incidence)", "setting": "ear pinna [3]; 1.25%", "value": 0}, {"measurement": "Ear: Hyperkeratosis, epidermis, focal, Minimal (incidence)", "setting": "ear pinna [3]; 1.25%", "value": 0}, {"measurement": "Ear: Hyperplasia, epidermis, focal, Mild (incidence)", "setting": "ear pinna [3]; 1.25%", "value": 0}, {"measurement": "Ear: Hyperplasia, epidermis, focal, Minimal (incidence)", "setting": "ear pinna [3]; 1.25%", "value": 0}, {"measurement": "Ear: Inflammation, mixed cell, dermis, Minimal (incidence)", "setting": "ear pinna [3]; 1.25%", "value": 0}, {"measurement": "Ear: Inflammation, mononuclear cell, dermis, Minimal (incidence)", "setting": "ear pinna [3]; 1.25%", "value": 0}, {"measurement": "Ear: Necrosis, epidermis, multifocal, Minimal (incidence)", "setting": "ear pinna [3]; 1.25%", "value": 0}, {"measurement": "Ear: Degeneration/regeneration, cartilage, focal, Mild (incidence)", "setting": "ear pinna [3]; 2.5%", "value": 0}, {"measurement": "Ear: Fibrosis, dermis, focal, Minimal (incidence)", "setting": "ear pinna [3]; 2.5%", "value": 0}, {"measurement": "Ear: Hyperkeratosis, epidermis, focal, Mild (incidence)", "setting": "ear pinna [3]; 2.5%", "value": 0}, {"measurement": "Ear: Hyperkeratosis, epidermis, focal, Minimal (incidence)", "setting": "ear pinna [3]; 2.5%", "value": 0}, {"measurement": "Ear: Hyperplasia, epidermis, focal, Mild (incidence)", "setting": "ear pinna [3]; 2.5%", "value": 0}, {"measurement": "Ear: Hyperplasia, epidermis, focal, Minimal (incidence)", "setting": "ear pinna [3]; 2.5%", "value": "4/5 and 4"}, {"measurement": "Ear: Inflammation, mixed cell, dermis, Minimal (incidence)", "setting": "ear pinna [3]; 2.5%", "value": "2/5 and 2"}, {"measurement": "Ear: Inflammation, mononuclear cell, dermis, Minimal (incidence)", "setting": "ear pinna [3]; 2.5%", "value": 0}, {"measurement": "Ear: Necrosis, epidermis, multifocal, Minimal (incidence)", "setting": "ear pinna [3]; 2.5%", "value": 0}, {"measurement": "Ear: Degeneration/regeneration, cartilage, focal, Mild (incidence)", "setting": "ear pinna [3]; 5%", "value": 0}, {"measurement": "Ear: Fibrosis, dermis, focal, Minimal (incidence)", "setting": "ear pinna [3]; 5%", "value": "4/5 and 4"}, {"measurement": "Ear: Hyperkeratosis, epidermis, focal, Mild (incidence)", "setting": "ear pinna [3]; 5%", "value": 0}, {"measurement": "Ear: Hyperkeratosis, epidermis, focal, Minimal (incidence)", "setting": "ear pinna [3]; 5%", "value": "2/5 and 2"}, {"measurement": "Ear: Hyperplasia, epidermis, focal, Mild (incidence)", "setting": "ear pinna [3]; 5%", "value": "3/5 and 3"}, {"measurement": "Ear: Hyperplasia, epidermis, focal, Minimal (incidence)", "setting": "ear pinna [3]; 5%", "value": "2/5 and 2"}, {"measurement": "Ear: Inflammation, mixed cell, dermis, Minimal (incidence)", "setting": "ear pinna [3]; 5%", "value": "4/5 and 4"}, {"measurement": "Ear: Inflammation, mononuclear cell, dermis, Minimal (incidence)", "setting": "ear pinna [3]; 5%", "value": 0}, {"measurement": "Ear: Necrosis, epidermis, multifocal, Minimal (incidence)", "setting": "ear pinna [3]; 5%", "value": 0}]}
